Measured values from ChEMBL document CHEMBL5036331 (J Med Chem, 2021).
Values after ≈ are worked out from the molar mass of the structure shown. Blank lines part the entries; values can stand above or below the molecule they belong to. Active and inactive are the calls of the source. No cut-off for these calls is given here.

Legend:
[1] = Aqueous solubility of the compound at pH 6.5 for 24 hrs by HPLC-MS/MS; format: physicochemical
[2] = Clearance in Wistar-Han rat hepatocytes at 1 uM measured for 2 to 90 mins by LC-MS/MS; format: ADME, cell-based, Hepatocyte; settings: time 2-90 min; for CLhep predicted at 1 µM: Wistar-Han
[3] = test system: A2780; experiment: cells; format: functional, cell-based; settings: Homo sapiens, A2780, 96 h
[4] = Metabolic stability in Wistar-Han rat hepatocytes at 1 uM measured for 2 to 90 mins by LC-MS/MS; format: ADME, cell-based, Hepatocyte; settings: time 2-90 min
[5] = Clearance in Wistar-Han rat blood at 0.3 to 0.5 mg/kg, iv measured upto 24 hrs by HPLC with LC-MS/MS; format: ADME, organism-based; settings: dose 0.3-0.5 mg/kg
[6] = Apparent permeability of the compound across apical side to basolateral side in human CaCo-2 cells at 2 uM incubated for 2 hrs; format: ADME, cell-based
Summary of the method: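 Caco-2 monolayers with TEER of at least 400 Ω·cm². Compound (predissolved in DMSO) added apically or basolaterally at a final 2 μM and incubated 2 h at 37 °C, in triplicate. Both compartments were sampled before and after, MeOH-precipitated and analysed by LC–MS/MS. Papp = (Vr/P0)(1/S)(P2/t).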

[7] = Volume of distribution at steady state in Wistar-Han rat blood at 0.3 to 0.5 mg/kg, iv measured upto 24 hrs by HPLC with LC-MS/MS; format: ADME, organism-based; settings: dose 0.3-0.5 mg/kg, read-out: Vdss
[8] = test system: MOLM-13; experiment: Antitumor activity against human MOLM-13 cells xenografted in AML mouse model assessed as tumor volume by measuring T/C ratio at 15 mg/kg, iv qd; format: functional
Summary of the method: (§1)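 Nude mouse MOLM-13 AML xenograft. Compound dosed iv on the stated schedule, starting 5 days after tumor cell inoculation. Tumor volumes were followed. T/C ratio was taken from mean tumor volumes at the time point when the vehicle group was sacrificed, with significance tested against vehicle controls.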

[9] = test system: MOLM-13; experiment: Antitumor activity against human MOLM-13 cells xenografted in AML mouse model assessed as tumor volume by measuring T/C ratio at 65 mg/kg, iv administered once in 5 days; format: functional; settings: time 5 day; summary of the method: as §1
[10] = Clearance in Wistar-Han rat Liver microsomes at 1 uM measured for 2 to 90 mins by LC-MS/MS; format: ADME, Microsome; settings: time 2-90 min
[11] = test system: MOLM-13; experiment: Antitumor activity against human MOLM-13 cells xenografted in AML mouse model assessed as tumor volume by measuring T/C ratio at 35 mg/kg, iv administered once in 3 days; format: functional; settings: time 3 day; summary of the method: as §1
[12] = Half life in Wistar-Han rat blood at 0.3 to 0.5 mg/kg, iv measured upto 24 hrs by HPLC with LC-MS/MS; format: ADME, organism-based; settings: dose 0.3-0.5 mg/kg
[13] = Aqueous solubility of the compound at pH 4 for 24 hrs by HPLC-MS/MS; format: physicochemical
[14] = test system: MV4-11; experiment: Antitumor activity against human MV4-11 cells xenografted in rat assessed as inhibition of tumor growth at 12 mg/kg, po administered for 15 days measured after without treatment for additional 30 days; format: functional, organism-based; settings: time 15.0 day
Summary of the method: (§2)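 Rat MV4-11 xenograft, oral dosing at 12 mg/kg daily for 15 days. Tumor growth was monitored during treatment and for a further 30 days without treatment.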

[15] = target: Cytochrome P450 3A4 (Homo sapiens, UniProt P08684); experiment: Inhibition of CYP3A4 in human liver microsomes using midazolam/testosterone as substrate by LC-MS/MS analysis; format: ADME; settings: read-out: INH
[16] = test system: MOLM-13; experiment: cells; format: functional, cell-based; settings: Homo sapiens, MOLM-13, 96 h
[17] = target: Cytochrome P450 2C9 (Homo sapiens, UniProt P11712); experiment: Inhibition of CYP2C9 in human liver microsomes using diclofenac as substrate by LC-MS/MS analysis; format: ADME; settings: read-out: INH
[18] = Ratio of drug level in Wistar-Han rat blood to plasma; settings: blood and plasma
[19] = target: T1, Cytochrome P450 1A2 (Homo sapiens, UniProt P05177); experiment: Inhibition of CYP1A2 in human liver microsomes using phenacetin as substrate by LC-MS/MS analysis; format: ADME; settings: read-out: INH
T1 sequence (P05177 whole entry): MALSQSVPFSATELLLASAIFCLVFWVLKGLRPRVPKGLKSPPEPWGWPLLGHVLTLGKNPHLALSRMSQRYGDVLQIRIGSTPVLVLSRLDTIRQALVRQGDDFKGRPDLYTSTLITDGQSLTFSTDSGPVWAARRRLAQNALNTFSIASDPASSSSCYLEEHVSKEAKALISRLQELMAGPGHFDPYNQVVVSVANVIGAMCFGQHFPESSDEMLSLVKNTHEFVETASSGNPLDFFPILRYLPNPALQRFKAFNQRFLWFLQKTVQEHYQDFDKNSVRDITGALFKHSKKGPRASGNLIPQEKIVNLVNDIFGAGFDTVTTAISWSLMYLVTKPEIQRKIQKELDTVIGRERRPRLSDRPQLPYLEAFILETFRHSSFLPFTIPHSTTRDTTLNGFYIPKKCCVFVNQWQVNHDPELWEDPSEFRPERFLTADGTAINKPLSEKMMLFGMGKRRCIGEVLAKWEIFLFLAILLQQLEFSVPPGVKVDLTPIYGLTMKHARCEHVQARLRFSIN

[20] = target: Cytochrome P450 2E1 (Homo sapiens, UniProt P05181); experiment: Inhibition of CYP2E1 in human liver microsomes using chlorzoxazone as substrate by LC-MS/MS analysis; format: ADME
[21] = test system: MV4-11; experiment: Antitumor activity against human MV4-11 cells xenografted in rat assessed as inhibition of tumor growth at 12 mg/kg, po administered for 15 days; format: functional, organism-based; settings: time 15.0 day; summary of the method: as §2
[22] = target: T2, Cytochrome P450 2C8 (Homo sapiens, UniProt P10632); experiment: Inhibition of CYP2C8 in human liver microsomes using amodiaquine as substrate by LC-MS/MS analysis; format: ADME; settings: read-out: INH
T2 sequence (P10632 whole entry): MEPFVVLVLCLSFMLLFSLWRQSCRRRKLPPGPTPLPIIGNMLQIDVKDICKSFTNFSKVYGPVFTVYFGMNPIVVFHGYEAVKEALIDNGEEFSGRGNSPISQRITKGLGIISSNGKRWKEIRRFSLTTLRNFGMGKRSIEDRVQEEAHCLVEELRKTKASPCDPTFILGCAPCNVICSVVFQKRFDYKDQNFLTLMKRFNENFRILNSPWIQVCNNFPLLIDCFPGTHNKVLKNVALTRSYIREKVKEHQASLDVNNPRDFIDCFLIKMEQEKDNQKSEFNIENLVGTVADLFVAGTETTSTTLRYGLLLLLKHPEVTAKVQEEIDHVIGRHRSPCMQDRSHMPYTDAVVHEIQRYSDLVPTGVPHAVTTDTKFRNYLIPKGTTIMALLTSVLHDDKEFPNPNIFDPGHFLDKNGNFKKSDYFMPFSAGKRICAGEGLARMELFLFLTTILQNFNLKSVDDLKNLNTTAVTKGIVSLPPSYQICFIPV

[23] = target: Cytochrome P450 2D6 (Homo sapiens, UniProt P10635); experiment: Inhibition of CYP2D6 in human liver microsomes using dextromethorphan as substrate by LC-MS/MS analysis; format: ADME; settings: read-out: INH
[24] = target: T3, Cytochrome P450 2A6 (Homo sapiens, UniProt P11509); experiment: Inhibition of CYP2A6 in human liver microsomes using coumarin as substrate by LC-MS/MS analysis; format: ADME
T3 sequence (P11509 whole entry): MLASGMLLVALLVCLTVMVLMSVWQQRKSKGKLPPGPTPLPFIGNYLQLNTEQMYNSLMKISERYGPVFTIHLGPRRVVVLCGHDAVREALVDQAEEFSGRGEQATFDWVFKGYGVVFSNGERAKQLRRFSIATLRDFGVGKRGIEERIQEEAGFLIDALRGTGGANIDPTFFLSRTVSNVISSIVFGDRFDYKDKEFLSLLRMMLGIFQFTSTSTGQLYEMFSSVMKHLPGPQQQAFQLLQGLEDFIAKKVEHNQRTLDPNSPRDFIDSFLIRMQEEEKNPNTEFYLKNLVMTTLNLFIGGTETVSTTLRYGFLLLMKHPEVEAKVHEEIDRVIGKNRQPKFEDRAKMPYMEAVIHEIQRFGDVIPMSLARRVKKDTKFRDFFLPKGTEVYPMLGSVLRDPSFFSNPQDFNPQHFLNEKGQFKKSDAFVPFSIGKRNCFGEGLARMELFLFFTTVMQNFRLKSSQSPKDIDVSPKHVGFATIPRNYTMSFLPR

[25] = target: T4, Cytochrome P450 2B6 (Homo sapiens, UniProt P20813); experiment: Inhibition of CYP2B6 in human liver microsomes using bupropion as substrate by LC-MS/MS analysis; format: ADME
T4 sequence (P20813 whole entry): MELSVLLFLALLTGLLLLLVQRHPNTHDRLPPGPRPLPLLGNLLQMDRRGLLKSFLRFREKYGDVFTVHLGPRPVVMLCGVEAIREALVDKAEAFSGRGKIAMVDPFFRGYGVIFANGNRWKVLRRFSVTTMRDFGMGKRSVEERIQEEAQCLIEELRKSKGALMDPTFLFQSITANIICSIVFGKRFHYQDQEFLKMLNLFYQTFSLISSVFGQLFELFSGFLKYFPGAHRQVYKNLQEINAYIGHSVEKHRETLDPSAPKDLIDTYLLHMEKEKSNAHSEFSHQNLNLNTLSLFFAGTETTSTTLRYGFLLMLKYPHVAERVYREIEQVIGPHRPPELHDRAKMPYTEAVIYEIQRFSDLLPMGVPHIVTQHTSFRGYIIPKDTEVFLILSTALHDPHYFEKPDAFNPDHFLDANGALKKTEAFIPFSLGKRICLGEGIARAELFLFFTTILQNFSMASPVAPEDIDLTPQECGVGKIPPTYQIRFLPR

[26] = target: T1, Cytochrome P450 1A2; experiment: Induction of CYP1A2 in human hepatocytes by LC-MS/MS analysis; format: ADME, cell-based, Hepatocyte
[27] = target: Cytochrome P450 2C19 (Homo sapiens, UniProt P33261); experiment: Inhibition of CYP2C19 in human liver microsomes using (S)-mephenytoin as substrate by LC-MS/MS analysis; format: ADME; settings: read-out: INH
[28] = Efflux ratio of apparent permeability across basolateral to apical side over apical to basolateral side in human Caco2 cells at 2 uM incubated for 2 hrs; settings: Caco-2

Cytochrome P450 2C19, sequence (P33261 whole entry): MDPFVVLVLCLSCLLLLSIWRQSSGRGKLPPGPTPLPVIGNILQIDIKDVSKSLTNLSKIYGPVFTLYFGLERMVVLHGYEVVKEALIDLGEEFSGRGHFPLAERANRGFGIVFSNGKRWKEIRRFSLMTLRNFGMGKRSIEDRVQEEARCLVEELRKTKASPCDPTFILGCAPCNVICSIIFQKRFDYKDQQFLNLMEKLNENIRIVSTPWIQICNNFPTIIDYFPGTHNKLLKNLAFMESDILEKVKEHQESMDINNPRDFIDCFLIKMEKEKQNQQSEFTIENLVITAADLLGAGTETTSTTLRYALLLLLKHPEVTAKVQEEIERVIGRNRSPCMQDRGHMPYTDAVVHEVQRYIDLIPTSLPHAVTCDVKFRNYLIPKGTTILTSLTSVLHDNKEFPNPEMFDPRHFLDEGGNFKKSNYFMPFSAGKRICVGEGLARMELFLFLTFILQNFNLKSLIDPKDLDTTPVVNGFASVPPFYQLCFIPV
Cytochrome P450 2E1, sequence (P05181 whole entry): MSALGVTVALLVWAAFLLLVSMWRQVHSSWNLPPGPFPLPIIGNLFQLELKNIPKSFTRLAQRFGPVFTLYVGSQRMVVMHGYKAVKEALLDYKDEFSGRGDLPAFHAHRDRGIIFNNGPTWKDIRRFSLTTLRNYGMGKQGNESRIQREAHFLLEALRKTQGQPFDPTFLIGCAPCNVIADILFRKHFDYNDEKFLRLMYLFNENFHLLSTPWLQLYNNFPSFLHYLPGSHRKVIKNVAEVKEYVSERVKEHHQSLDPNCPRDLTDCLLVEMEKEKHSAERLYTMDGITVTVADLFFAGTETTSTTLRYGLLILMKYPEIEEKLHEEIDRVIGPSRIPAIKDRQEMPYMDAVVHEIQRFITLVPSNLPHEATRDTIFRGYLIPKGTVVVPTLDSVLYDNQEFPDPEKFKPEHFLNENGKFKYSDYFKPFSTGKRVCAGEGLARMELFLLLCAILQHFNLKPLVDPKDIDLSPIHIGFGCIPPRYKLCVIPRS
Cytochrome P450 2D6, sequence (P10635 whole entry): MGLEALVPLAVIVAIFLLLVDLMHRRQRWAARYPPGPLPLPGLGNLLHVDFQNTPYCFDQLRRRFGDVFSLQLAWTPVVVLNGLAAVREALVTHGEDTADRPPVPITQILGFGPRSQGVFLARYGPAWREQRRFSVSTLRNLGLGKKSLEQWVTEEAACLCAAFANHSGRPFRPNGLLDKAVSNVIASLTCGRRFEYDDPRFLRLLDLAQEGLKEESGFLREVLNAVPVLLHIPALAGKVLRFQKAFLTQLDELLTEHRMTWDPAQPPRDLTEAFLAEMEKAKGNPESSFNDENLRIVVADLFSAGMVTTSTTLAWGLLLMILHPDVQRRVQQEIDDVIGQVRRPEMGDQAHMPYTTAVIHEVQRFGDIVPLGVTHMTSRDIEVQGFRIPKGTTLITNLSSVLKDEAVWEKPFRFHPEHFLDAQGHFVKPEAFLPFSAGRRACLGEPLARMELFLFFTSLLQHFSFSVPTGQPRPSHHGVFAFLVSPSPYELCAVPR
Cytochrome P450 3A4, sequence (P08684 whole entry): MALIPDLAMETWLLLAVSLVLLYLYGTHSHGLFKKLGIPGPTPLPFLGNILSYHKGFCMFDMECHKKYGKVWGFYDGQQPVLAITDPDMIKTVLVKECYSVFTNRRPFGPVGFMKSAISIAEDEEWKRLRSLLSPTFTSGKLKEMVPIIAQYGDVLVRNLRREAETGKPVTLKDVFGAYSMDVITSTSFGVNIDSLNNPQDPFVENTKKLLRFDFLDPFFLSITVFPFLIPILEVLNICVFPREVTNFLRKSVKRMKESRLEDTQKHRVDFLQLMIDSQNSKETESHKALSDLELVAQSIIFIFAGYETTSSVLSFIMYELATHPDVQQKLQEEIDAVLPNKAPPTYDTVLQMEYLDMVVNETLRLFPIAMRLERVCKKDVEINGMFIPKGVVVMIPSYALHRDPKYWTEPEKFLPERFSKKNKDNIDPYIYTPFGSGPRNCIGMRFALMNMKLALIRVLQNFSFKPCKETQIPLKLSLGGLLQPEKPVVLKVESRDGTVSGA
Cytochrome P450 2C9, sequence (P11712 whole entry): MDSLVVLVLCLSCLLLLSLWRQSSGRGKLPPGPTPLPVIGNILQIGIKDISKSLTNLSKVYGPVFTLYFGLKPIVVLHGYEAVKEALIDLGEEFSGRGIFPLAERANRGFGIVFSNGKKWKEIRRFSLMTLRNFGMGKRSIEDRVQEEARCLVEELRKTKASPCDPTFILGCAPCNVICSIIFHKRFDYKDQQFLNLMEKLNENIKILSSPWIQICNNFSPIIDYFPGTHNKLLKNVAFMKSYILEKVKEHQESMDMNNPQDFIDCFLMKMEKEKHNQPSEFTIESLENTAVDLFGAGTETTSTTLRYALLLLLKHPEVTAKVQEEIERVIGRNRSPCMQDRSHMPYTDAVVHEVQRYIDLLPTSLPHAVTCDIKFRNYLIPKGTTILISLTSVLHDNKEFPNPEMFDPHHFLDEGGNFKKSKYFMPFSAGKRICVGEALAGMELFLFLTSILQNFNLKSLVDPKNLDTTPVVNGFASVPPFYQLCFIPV

Compound: COc1cc(F)ccc1-c1nc(Nc2cc(F)cc(CS(=O)(CCCO)=NC#N)c2)ncc1F (stereo unspecified)
solubility at 24 h [1]: 0.5 µg/mL (≈ 1.02 µM)
IC50 [3]: 262 nM
CLhep predicted at 1 µM [2]: 58.3 mL/min/kg

Compound: COc1cc(F)ccc1-c1nc(Nc2cc(F)c(F)c(CS(C)(=O)=NC#N)c2)ncc1F (stereo unspecified)
Stability [4]: Unstable
solubility at 24 h [1]: 0.2 µg/mL (≈ 0.43 µM)
IC50 [3]: 37 nM
CLhep predicted at 1 µM [2]: 55 mL/min/kg

Compound: COc1cc(F)ccc1-c1ncnc(Nc2cccc(CS(C)(=N)=O)c2)n1 (stereo unspecified)
Activity [14]: inactive
IC50 [15]: > 20000 nM
clearance [5]: 18.3 mL/min/kg
IC50 [16]: 310 nM
Papp A→B at 2 h, 2 µM [6]: 3.5 ×10⁻⁶ cm/s
IC50 [17]: > 20000 nM
Vd [7]: 1 L/kg
blood plasma ratio [18]: 1.1
IC50 [19]: > 20000 nM
INH [20]: > 20 µM
solubility at 24 h [1]: 479 µg/mL (≈ 1240 µM)
CLH [10]: 2.5 mL/min/kg
Activity [21]: Active
IC50 [22]: > 20000 nM
IC50 [3]: 380 nM
IC50 [23]: > 20000 nM
INH [24]: > 20 µM
CLhep predicted at 1 µM [2]: 2.83 mL/min/kg
INH [25]: > 20 µM
Activity [26]: Not Active
solubility at 24 h [13]: 309 µg/mL (≈ 798 µM)
IC50 [27]: > 20000 nM
efflux ratio at 2 h, 2 µM [28]: 6.1

Compound: COc1cc(F)ccc1-c1nc(Nc2cc(F)c(F)c(CS(C)(=N)=O)c2)ncc1F (stereo unspecified)
Stability [4]: Stable
CLhep predicted at 1 µM [2]: 41.7 mL/min/kg

Further lines, with some results ahead:

solubility at 24 h [1]: 5 µg/mL (≈ 11.5 µM)
CLhep predicted at 1 µM [2]: 38.3 mL/min/kg
Compound: COc1cc(CS(C)(=N)=O)cc(Nc2ncc(F)c(-c3ccc(F)cc3OC)n2)c1 (stereo unspecified)

clearance [5]: 21.7 mL/min/kg
Papp A→B at 2 h, 2 µM [6]: 16.8 ×10⁻⁶ cm/s
Vd [7]: 1.6 L/kg
CLH [10]: 26.7 mL/min/kg
half-life [12]: 1 h
CLH ([2]; 1 µM): 31.7 mL/min/kg
solubility at 24 h [13]: 30 µg/mL (≈ 71 µM)
Compound: COc1cc(F)ccc1-c1nc(Nc2cc(F)cc(CS(C)(=N)=O)c2)ncc1F (stereo in doubt)
T/C [8]: 0.26
T/C [9]: 0.34
T/C [11]: 0.26

solubility at 24 h [1]: 24 µg/mL (≈ 56.8 µM)
CLhep predicted at 1 µM [2]: 28.3 mL/min/kg
Compound: COc1cc(F)ccc1-c1nc(Nc2cc(F)cc(CS(C)(=N)=O)c2)ncc1F (stereo in doubt; 9)
